Measured values taken from PubChem BioAssay AID588553 (Broad Institute, 2011).

Target: Scavenger receptor class B member 1 (Mus musculus) (UniProt Q61009)
Assay: inhibition of HDL lipid transfer via mSR-BI – ldlA[mSR-BI] CHO cells, powder samples, set 3, dose response (AID 588553)
Settings: DiI-HDL uptake fluorescence, 3 h
Summary of the method: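 Assay system: ldlA[mSR-BI] CHO cells. Buffer or medium: F12 medium with BSA and HEPES. Probe or stimulus: DiI-labelled HDL, 10 µg/mL. Schedule: 3 h compound and DiI-HDL exposure at 37 °C. Detection: fluorescence, ex 550 nm, em 595 nm. Controls: DMSO neutral control, BLT-1 positive control.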

Chain of Scavenger receptor class B member 1 (Mus musculus) (Q61009 whole entry, looked up): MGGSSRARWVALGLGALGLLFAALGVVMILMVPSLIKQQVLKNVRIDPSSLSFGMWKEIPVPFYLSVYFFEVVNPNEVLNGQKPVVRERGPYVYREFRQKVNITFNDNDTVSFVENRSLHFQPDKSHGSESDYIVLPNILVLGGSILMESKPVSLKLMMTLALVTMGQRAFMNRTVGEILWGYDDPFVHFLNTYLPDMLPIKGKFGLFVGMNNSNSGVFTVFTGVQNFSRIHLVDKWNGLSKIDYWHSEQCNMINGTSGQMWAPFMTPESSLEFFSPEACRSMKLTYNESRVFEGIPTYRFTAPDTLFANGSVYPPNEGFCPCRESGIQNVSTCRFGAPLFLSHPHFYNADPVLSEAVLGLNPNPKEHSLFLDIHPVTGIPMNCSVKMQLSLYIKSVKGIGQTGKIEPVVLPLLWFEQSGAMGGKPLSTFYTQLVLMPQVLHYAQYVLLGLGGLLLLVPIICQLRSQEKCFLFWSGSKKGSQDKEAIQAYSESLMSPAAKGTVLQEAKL

Structure (SMILES)	AC50
COc1cc(OC)cc(C(=O)Nc2nc(-c3ccc4c(c3)CCN4)cs2)c1	113 nM
CC(C(=O)NC1CCCC1)N(C(=O)Cn1nnc(-c2ccc3c(c2)OC(F)(F)O3)n1)C1CCCCC1 (configuration not stated)	225 nM
COc1cc(OC)cc(C(=O)Nc2nc(-c3ccc4c(c3)CCN4C(=O)CN(C)C)cs2)c1	< 15 nM
CCC(=O)N1CCc2cc(-c3csc(NC(=O)c4cc(OC)cc(OC)c4)n3)ccc21	52.9 nM
COc1ccc(-c2cc(CC(=O)N(C3CCCCC3)C(C)C(=O)NC3CCCC3)no2)cc1OC (configuration not stated)	15.4 nM
O=C(CN(C(=O)Cn1nnc(-c2ccc3c(c2)OC(F)(F)O3)n1)C1CCCCC1)NC1CCCC1	65.3 nM
COC(=O)N1CCc2cc(-c3csc(NC(=O)c4cc(OC)cc(OC)c4)n3)ccc21	26.9 nM
CCC(=O)Nc1ccc(-c2csc(NC(=O)c3ccco3)n2)cc1	2010 nM
O=C(CN(C(=O)Cn1nnc(-c2ccc3c(c2)OCO3)n1)C1CCCCC1)NC1CCCC1	< 15 nM
CCC(=O)N1CCc2cc(-c3csc(NC(=O)c4cccc(OC(F)(F)F)c4)n3)ccc21	29.2 nM
COc1cc(OC)cc(C(=O)Nc2nc(-c3ccc4c(c3)CCN4C(=O)OC(C)(C)C)cs2)c1	< 15 nM
CCCCCCC1CCC/C1=N\NC(N)=S (configuration not stated)	< 15 nM
CCCN1CCc2cc(-c3csc(NC(=O)c4cc(OC)cc(OC)c4)n3)ccc21	89.5 nM
O=C(Nc1nc(-c2ccc3c(c2)CCN3)cs1)c1ccco1	< 15 nM
CCC(=O)N1CCc2cc(-c3csc(NC(=O)c4ccco4)n3)ccc21	58.7 nM
COCC(=O)N1CCc2cc(-c3csc(NC(=O)c4cc(OC)cc(OC)c4)n3)ccc21	< 15 nM

Structure (SMILES)	AC50
O=C(CN(C(=O)Cn1nnc(-c2ccc(Cl)c(Cl)c2)n1)C1CCCCC1)NC1CCCC1	303 nM
COc1cc(OC)cc(C(=O)Nc2nc(-c3ccc4c(c3)CCN4C(C)=O)cs2)c1	17.4 nM
CC(C)(C)OC(=O)N1CCc2cc(-c3noc(NC(=O)c4ccco4)n3)ccc21	13900 nM
CC(C(=O)NC1CCCC1)N(C(=O)Cn1nnc(-c2ccc3c(c2)OCO3)n1)C1CCOCC1 (configuration not stated)	836 nM
CC(C(=O)NC1CCCC1)N(C(=O)Cn1nnc(-c2ccc3c(c2)OCO3)n1)C1CCCCC1 (configuration not stated)	17 nM
COc1cc(OC)cc(C(=O)Nc2nc(-c3ccc4[nH]ccc4c3)cs2)c1	228 nM
COc1ccc(-c2nnn(CC(=O)N(CC(=O)NC3CCCC3)C3CCCCC3)n2)cc1OC	< 15 nM
CCC(=O)N1CCc2cc(-c3csc(/N=C(/OC)c4cc(OC)cc(OC)c4)n3)ccc21	44.1 nM
CCC(=O)Nc1ccc(-c2csc(N)n2)cc1	140 nM
CCC(=O)N1CCc2cc(-c3csc(NC(=O)c4cc5cccnc5o4)n3)ccc21	141 nM
CCNC(=O)N1CCc2cc(-c3csc(NC(=O)c4cc(OC)cc(OC)c4)n3)ccc21	< 15 nM
CCC(=O)Nc1ccc(-c2csc(NC(=O)c3cccc(OC)c3)n2)cc1	44.7 nM
CCC(=O)N1CCc2cc(-c3csc(NC(=O)c4cc(OC)c(OC)c(OC)c4)n3)ccc21	< 15 nM
COc1ccc(-c2nc(CC(=O)N(C3CCCCC3)C(C)C(=O)NC3CCCC3)cs2)cc1OC (configuration not stated)	6280 nM
CCC(=O)N1CCc2cc(-c3csc(N(C)C(=O)c4cc(OC)cc(OC)c4)n3)ccc21	180 nM
CC(C(=O)NC1CCCC1)N(C(=O)Cn1nnc(-c2ccc(Cl)c(Cl)c2)n1)C1CCCCC1 (configuration not stated)	108 nM
